Shown are actives, neighbours in structure and some others; about 2.3% of the full set was active somewhere.
TRPC4 block: inhibitors of mouse TRPC4 channel, primary screen, Fluo4 calcium, HEK293 TRPC4beta/mu-opioid cells; DAMGO-evoked Fluo4 calcium flux; active compounds read low; actives 0.39% (n = 300,000); B-score at 10 µM; Short transient receptor potential channel 4 (Mus musculus), Q9QUQ5;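 active = B-score over 3 SD under the library average, no early fluorescence shift, positive overall ratio signal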
Target sequence (Q9QUQ5 whole entry, looked up): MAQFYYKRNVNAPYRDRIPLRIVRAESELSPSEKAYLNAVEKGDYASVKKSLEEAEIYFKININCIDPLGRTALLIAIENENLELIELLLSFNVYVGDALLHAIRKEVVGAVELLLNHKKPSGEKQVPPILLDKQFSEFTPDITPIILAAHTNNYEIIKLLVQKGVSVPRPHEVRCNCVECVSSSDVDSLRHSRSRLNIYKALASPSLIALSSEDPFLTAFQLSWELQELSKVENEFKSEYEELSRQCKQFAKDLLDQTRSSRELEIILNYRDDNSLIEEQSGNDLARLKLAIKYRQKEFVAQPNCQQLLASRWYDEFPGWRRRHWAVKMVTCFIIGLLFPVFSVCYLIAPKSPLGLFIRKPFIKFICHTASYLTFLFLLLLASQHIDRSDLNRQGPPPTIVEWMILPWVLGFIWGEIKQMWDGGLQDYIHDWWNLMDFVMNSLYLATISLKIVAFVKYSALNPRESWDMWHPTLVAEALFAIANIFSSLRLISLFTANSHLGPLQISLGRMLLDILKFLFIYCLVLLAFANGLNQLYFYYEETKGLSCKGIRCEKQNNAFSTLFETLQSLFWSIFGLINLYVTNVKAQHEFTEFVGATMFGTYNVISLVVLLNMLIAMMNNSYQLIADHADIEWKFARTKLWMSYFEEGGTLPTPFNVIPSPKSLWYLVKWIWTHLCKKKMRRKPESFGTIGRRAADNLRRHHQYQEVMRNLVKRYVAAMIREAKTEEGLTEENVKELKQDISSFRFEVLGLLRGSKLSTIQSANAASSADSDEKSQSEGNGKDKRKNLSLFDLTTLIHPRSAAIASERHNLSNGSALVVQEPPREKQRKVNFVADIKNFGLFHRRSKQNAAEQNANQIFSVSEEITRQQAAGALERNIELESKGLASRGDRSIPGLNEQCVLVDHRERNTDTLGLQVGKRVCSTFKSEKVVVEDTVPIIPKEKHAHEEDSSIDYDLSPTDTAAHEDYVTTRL
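Assay system: HEK293 cells with stable TRPC4beta plus mu-opioid receptor expression. Dosing: single dose. Measured by: Fluo4 Ca2+ flux fluorescence. Also added: DAMGO in two steps, submaximal then maximal. Read-out: B score from integrated Fluo4 fluorescence ratio.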
TRPC4 PAM: positive allosteric modulators of TRPC4, primary screen, cell-based, mouse TRPC4beta, HEK293 mu-opioid, Fluo-4 calcium; DAMGO EC20, Fluo-4 Ca2+ flux; active compounds read high; B-score at 10 µM; actives 0.42% (n = 310,000); AID 2227, 2009;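 active = B-score of calcium response area above 5 SD of library B-scores, with initial fluorescence ratio within 5 SD of library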;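 note: B-score of integrated fluorescence ratio over time as area under calcium response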
TRPC4 act: activators of mouse TRPC4 channel, primary screen, Fluo4 calcium, HEK293 TRPC4beta/mu-opioid cells | Short transient receptor potential channel 4 (Mus musculus), Q9QUQ5 | Fluo4 calcium fluorescence; active compounds read high | B-score at 10 µM | actives 0.49% (n = 310,000);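 active = B-score above 5 SD of library B-scores, and initial fluorescence ratio not above library mean plus 5 SD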;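 note: positive B-score marks a calcium rise read as TRPC4 activation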
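Incubation: 45 min room-temperature Fluo4 loading, 110 s read / System: HEK293 cells stably co-expressing mouse TRPC4beta and mu-opioid receptor / Signal: Fluo4 fluorescence, kinetic / Control set: buffer (low) and maximal DAMGO (high) / Measure: integrated baseline-normalised fluorescence ratio, converted to per-well B score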
TRPC6 inh: mouse TRPC6 channel inhibitors, primary screen, cell-based, HEK293, membrane potential dye. Short transient receptor potential channel 6 (Mus musculus), Q61143. ACh-evoked depolarization; active compounds read low. B-score at 10 µM. actives 1.1% (n = 310,000);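 active = B-score under library mean minus 3 SD, initial fluorescence not abnormally high, positive integrated signal ratio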;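 note: B-score derived from integrated fluorescence ratio over the kinetic read; more negative B-score means stronger inhibition of depolarization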
TRPC6 act: mouse TRPC6 channel activators, primary screen, cell-based, HEK293, membrane potential dye | actives 0.13% (n = 310,000) | HEK293-TRPC6 membrane potential dye fluorescence; active compounds read high | B-score at 10 µM | Short transient receptor potential channel 6 (Mus musculus), Q61143 | AID 2550, 2010;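 active = B-score of the integrated fluorescence ratio above library mean plus 3 SD, and starting fluorescence ratio within library mean plus 5 SD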;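 note: higher score means more depolarization so channel activation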
Numbers without * were called inactive; i = inactive.

SMILES | TRPC4 block | TRPC4 PAM | TRPC4 act | TRPC6 inh | TRPC6 act
CCN(CC)S(=O)(=O)c1ccc(Cl)c(C(=O)Nc2nnc(C)s2)c1 | i | i | i | i | i
COc1ccc(N2CCN(C(=O)CCCn3c(=O)[nH]c4cc(Cl)ccc4c3=O)CC2)cc1 | -6* | i | i | i | i
O=C(NCCO)C(=O)c1c(-c2ccc(Cl)cc2)cc2ccccn12 | i | i | i | i | i
Cc1ccccc1-n1c(=O)c2c(n3cnnc13)-c1ccccc1CC21CCCCC1 | i | 16* | i | i | i
CCOc1c(Br)cc(CNC2CCCCCCC2)cc1OC | -6* | i | i | i | i
CCN1CCN(CC(=O)N2c3ccccc3Sc3ccccc32)CC1 | i | i | i | i | i
COc1ccc2cc(C(=O)/C=C/c3cc(OC)c(O)c(OC)c3)ccc2c1 | i | i | i | i | i
Cc1ccc(S(=O)(=O)Nc2ccc3c(c2)nc(CCN2CCCCC2)n3C)cc1 | i | i | i | i | i
CC1=C(C(=O)NCc2ccccc2)C(c2cc(Br)cc(Br)c2OC(C)C)NC(=O)N1 (stereo not given) | i | 17* | i | i | i
CC(C)Cc1nc(N2CCN(C(=O)c3ccccc3)CC2)c(C#N)c2c1CCC2 | i | 13* | i | i | i
c1ccc(Cn2c(NCc3ccco3)nc3ccccc32)cc1 | -6* | i | i | i | i
O=C1C=C(Nc2ccc(Cl)cc2Cl)CC(c2ccco2)C1 (stereo not given) | i | i | i | i | i
Cc1cc(C)c(S(=O)(=O)N2CCN(C(=O)c3ccc(-n4cncn4)c([N+](=O)[O-])c3)CC2)c(C)c1 | i | i | i | i | i
Cc1cc(N2CCN(C)CC2)nc2ccc(NC(=O)c3ccccc3F)cc12 | i | i | i | i | i
CCN(CC(=O)Nc1ccccc1C(F)(F)F)C(=O)C1CSC2(C)CCC(=O)N12 (stereo not given) | i | i | i | i | i
CCOc1ccc(/C=C2\SC(=S)N(CCC(=O)N(CCO)c3ccccc3)C2=O)cc1 | i | 12* | i | i | i
CCOc1ccc(S(=O)(=O)N2CC(=O)Nc3ccccc32)cc1 | i | i | i | i | i
O=C1c2ccccc2S(=O)(=O)c2cc(C(=O)N(c3ccccn3)c3ccccn3)ccc21 | i | i | 135* | i | i
c1ccc(-c2cnc(SCCN3CCOCC3)n2CC2CCCO2)cc1 (stereo not given) | -5* | i | i | i | i
C=CCn1c(NCc2ccco2)nc2ccccc21 | i | 34* | i | i | i
NC(=O)C1CCCN(CC(O)COCc2ccc(Cl)cc2)C1 (stereo not given) | i | i | 189* | i | i
O=C(CNC(=O)c1ccncc1)N/N=C/c1ccccc1[N+](=O)[O-] | i | i | i | i | i
CCOc1ccccc1NS(=O)(=O)c1ccc2[nH]c(=O)[nH]c2c1 | i | 13* | i | i | i
O=c1cc2c(nn1Cc1ccc(F)cc1)-c1ccccc1CC2 | -7* | 11* | i | i | i
CCSc1nnc([C@H](Cc2c[nH]c3ccccc23)NC(=O)OC(C)(C)C)o1 | i | 17* | i | i | i
O=C(CCSc1nc(-c2ccco2)cc(C(F)(F)F)n1)N1CCN(c2ccccn2)CC1 | i | i | i | -6.34* | i
Cn1nc(C(=O)Nc2ccccc2N2CCCC2)c2ccccc2c1=O | i | i | i | i | i
CCCCNC(=O)NC1(C(F)(F)F)Oc2ccccc2O1 | i | i | i | i | i
Cc1oc(-c2ccc(Cl)cc2)nc1CN1CCC(C(=O)NCc2cccs2)CC1 | -6* | i | i | i | i
